What was measured:
[1] = Tissue distribution in tumor-bearing mice; assay type: in vivo, nude mice; conditions: for AUC of DTX: native DTX 10 mg/kg
Outline: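 Female nude mice bearing subcutaneous xenografts (cells in 50% Matrigel) got a single iv dose when tumors reached about 400 mm3. Free drug was sampled at 0.083, 1, 6, 24 and 48 h (n = 3 per time). Heart blood was taken under ether into heparin, and plasma was spun at 4°C. Organs were rinsed, stored at −30°C and homogenized 25% w/w in PBS pH 7.4. Drug was quantified by reversed-phase HPLC at 40°C.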

[2] = Toxicology study in cynomolgus monkeys; assay type: in vivo
Outline: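 Male cynomolgus monkeys aged 3–4 years (2.5–3.7 kg, n = 3) were dosed iv three times at 2-week intervals. Food consumption, general condition and body weight were followed for 42 days. White blood cell and neutrophil counts were monitored. Values are means of three monkeys with standard deviation.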

[3] = once-every-3-week schedule; cited from earlier work
[4] = Toxicology studies in mice; assay type: in vivo, mice (Crlj:CD1 (ICR)); conditions: for ALT / AST / CRE / UN: native DTX 10 mg/kg iv x3 at 4-day intervals, one mouse
Outline: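 Male Crlj:CD1 (ICR) mice (n = 10) received iv dosing three times at 4-day intervals, and condition and body weight were followed for 49 days. Mice were killed one at a time for blood collection and autopsy, including macroscopic review of liver and bone marrow. AST, ALT, creatinine and urea nitrogen were run on a clinical chemistry analyzer, with hematology on an automated analyzer.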

[5] = test system: MDA-MB-231 human breast tumor; test: MDA-MB-231 human breast tumor xenograft model; assay type: in vivo, nude mice
Outline: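 3 × 10^6 cells in 50% Matrigel were injected subcutaneously into the backs of female 5-week-old nude mice. Dosing started on day 0: three tail-vein iv injections at 4-day intervals, with an untreated control group. Tumor volume and body weight were tracked. Points are means of seven mice with standard error.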

[6] = test system: OCUM-2MLN human scirrhous gastric carcinoma; test: OCUM-2MLN orthotopic scirrhous gastric carcinoma model; assay type: in vivo, nude mice; conditions: DTX 10 mg/kg; data not shown
[7] = Toxicity dose-finding study in nude mice; assay type: in vivo
advanced gastric cancer = conditions: monotherapy, patients with advanced gastric cancer; cited from earlier work
[8] = native DTX 3 mg/kg iv three times at 2-week intervals

CC(=O)O[C@@]12CO[C@@H]1C[C@H](O)[C@@]1(C)C(=O)[C@H](O)C3=C(C)[C@@H](OC(=O)[C@H](O)[C@@H](NC(=O)OC(C)(C)C)c4ccccc4)C[C@@](O)([C@@H](OC(=O)c4ccccc4)[C@H]21)C3(C)C [Native DTX, Docetaxel]
AUC of DTX ([1]; Heart): 9.5 μg/g or mL · h | AUC of DTX ([1]; Kidney): 44.2 μg/g or mL · h | AUC of DTX ([1]; Liver): 40.1 μg/g or mL · h | AUC of DTX ([1]; Lung): 13.6 μg/g or mL · h | AUC of DTX ([1]; Plasma): 6.7 μg/g or mL · h | AUC of DTX ([1]; Spleen): 27.3 μg/g or mL · h | AUC of DTX ([1]; Tumor): 12.6 μg/g or mL · h | time DTX in plasma remained over 0.1 μg/mL ([1]; native DTX 10 mg/kg iv): less than 5 hours | adverse effects ([2]; native DTX 3 mg/kg): adverse effects including gastrointestinal symptoms | additional weight lost compared with animals administered NC-6301 [2, 8]: up to 20% | white blood cell count and neutrophil count [2, 8]: significantly decreased | decrease in food consumption ([2]; native DTX 3 mg/kg, NC-6301 3 or 6 mg/kg, iv three times at 2-week intervals): critical decrease | MTD in humans [3]: 100 mg/m^2 | ALT ([4]; Day 1): 28 U/L | AST ([4]; Day 1): 85 U/L | CRE ([4]; Day 1): 0.07 mg/dL | UN ([4]; Day 1): 26.1 mg/dL | ALT ([4]; Day 7): 44 U/L | AST ([4]; Day 7): 239 U/L | CRE ([4]; Day 7): 0.17 mg/dL | UN ([4]; Day 7): 27.1 mg/dL | ALT ([4]; Day 10): 23 U/L | AST ([4]; Day 10): 91 U/L | CRE ([4]; Day 10): 0.14 mg/dL | UN ([4]; Day 10): 25.4 mg/dL | ALT ([4]; Day 14): 19 U/L | AST ([4]; Day 14): 62 U/L | CRE ([4]; Day 14): 0.20 mg/dL | UN ([4]; Day 14): 30.5 mg/dL | ALT ([4]; Day 21): 24 U/L | AST ([4]; Day 21): 71 U/L | CRE ([4]; Day 21): 0.12 mg/dL | UN ([4]; Day 21): 20.0 mg/dL | ALT ([4]; Day 28): 22 U/L | AST ([4]; Day 28): 65 U/L | CRE ([4]; Day 28): 0.15 mg/dL | UN ([4]; Day 28): 41.4 mg/dL | ALT ([4]; Day 35): 46 U/L | AST ([4]; Day 35): 171 U/L | CRE ([4]; Day 35): 0.12 mg/dL | UN ([4]; Day 35): 28.0 mg/dL | ALT ([4]; Day 42): 27 U/L | AST ([4]; Day 42): 83 U/L | CRE ([4]; Day 42): 0.11 mg/dL | UN ([4]; Day 42): 22.1 mg/dL | ALT ([4]; Day 49): 22 U/L | AST ([4]; Day 49): 56 U/L | CRE ([4]; Day 49): 0.12 mg/dL | UN ([4]; Day 49): 23.5 mg/dL | myelosuppression ([4]; NC-6301 50 mg/kg, native DTX 10 mg/kg, data not shown): mild and transient | change in liver- or kidney-related blood test markers ([4]; three injections, NC-6301 50 mg/kg, native DTX 10 mg/kg, 49 days): No significant change | maximum body weight loss ([5]; native DTX 10 mg/kg iv x3, mice bearing MDA-MB-231 xenograft): approximately 10% | effect on tumor growth ([5]; three injections at 4-day intervals, NC-6301 50 mg/kg, native DTX 10 mg/kg): transient and slight regression | body weight loss compared with NC-6301 at the higher dose [6]: worse | MTD converted to human equivalent ([7]; mouse MTD 10 mg/kg, three times at 4-day intervals): 30.3 mg/m^2 | body weight change ([7]; native DTX 15 mg/kg vs less than 15 mg/kg, iv three times every 4 days): significant decrease in body weight | response rate (advanced gastric cancer): 20%

Source: paper PMC3383288 (International Journal of Nanomedicine, 2012)
